Data reported in ChEMBL document CHEMBL4732106, “Paracetamol analogues conjugated by FAAH induce TRPV1-mediated antinociception without causing acute liver toxicity” (Eur J Med Chem, 2021).
The source made the active and inactive calls. The calls are words filed in the database; no cut-off is given here.

How the values were obtained:
[1] = molecular target: T1, Transient receptor potential cation channel subfamily V member 1 (Rattus norvegicus, UniProt O35433); experiment: Agonist activity at TRPV1 in rat isolated mesenteric arteries assessed as vasorelaxation of phenylephrine-induced contraction; type: tissue-based, Artery
Procedure, shortened: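 Indomethacin 10 μM and Nω-nitro-L-arginine 100 μM were present throughout. Segments were precontracted with phenylephrine and exposed to conjugate concentrations. pEC₅₀ taken at half-maximal relaxation; mean ± SEM, n = animals.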

[2] = molecular target: T2, Fatty-acid amide hydrolase 1 (Mus musculus, UniProt O08914); experiment: Substrate activity at FAAH in FAAH+/+ mouse brain assessed as N-arachidonoyl conjugate level per g protein at 0.1 mM measured after 20 mins by LC-MS/MS analysis; type: ADME, tissue-based; details: 100 µM
T2 sequence (O08914 whole entry): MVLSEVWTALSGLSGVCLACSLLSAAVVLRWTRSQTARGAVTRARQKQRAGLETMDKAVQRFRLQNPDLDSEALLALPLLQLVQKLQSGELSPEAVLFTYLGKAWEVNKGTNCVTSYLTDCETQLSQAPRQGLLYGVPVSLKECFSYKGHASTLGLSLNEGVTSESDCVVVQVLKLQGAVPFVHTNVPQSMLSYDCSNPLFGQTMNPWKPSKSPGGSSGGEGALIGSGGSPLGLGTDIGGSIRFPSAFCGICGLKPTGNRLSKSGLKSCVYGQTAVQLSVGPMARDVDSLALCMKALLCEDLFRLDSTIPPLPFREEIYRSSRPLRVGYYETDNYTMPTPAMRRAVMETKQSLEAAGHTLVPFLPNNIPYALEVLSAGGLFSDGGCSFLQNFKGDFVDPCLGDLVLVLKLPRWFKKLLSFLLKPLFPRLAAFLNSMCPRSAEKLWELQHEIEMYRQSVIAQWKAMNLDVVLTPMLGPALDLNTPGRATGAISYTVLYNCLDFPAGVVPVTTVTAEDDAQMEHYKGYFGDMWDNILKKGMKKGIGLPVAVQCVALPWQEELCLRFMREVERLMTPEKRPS
Procedure, shortened: (§1)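 Brains from FAAH+/+ or FAAH-/- mice were homogenized in ice-cold 10 mM Tris with 1 mM EDTA and 0.3 mM ascorbic acid. Aliquots were incubated with 0.1 mM primary amine for 20 min at 37 °C with stirring. Reactions were stopped with cold acetone containing AM404-d4 internal standard, and conjugates were measured by LC-MS/MS. n = 5–7.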

[3] = Hepatotoxicity in C57BL/6 mouse assessed as centrilobular necrosis at 300 mg/kg, ip measured after 12 hrs by H and E staining based microscopic analysis; type: toxicity, organism-based; details: in vivo
Procedure, shortened: (§2)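 Male C57BL/6 mice (8 weeks) were fasted 12–16 h, then given 300 mg kg⁻¹ i.p. in saline. At 12 h, blood was taken for serum ALT/AST (automated analyser). The left medial liver lobe was fixed in 4% formaldehyde, cryosectioned at 10 μm and stained with H&E. The ALT/AST ratio was tested against 1. Mean ± SEM, n = 6–7.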

[4] = Prodrug conversion in FAAH-/- mouse brain assessed as N-arachidonoyl conjugate level per g protein at 300 mg/kg, ip measured after 20 mins by LC-MS/MS analysis; type: ADME, organism-based; details: in vivo
Procedure, shortened: (§3)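 FAAH+/+ and FAAH-/- mice (both sexes) received the primary amine i.p. in saline (sometimes with 5% DMSO). Brains were collected 20 min later, frozen, and homogenized in Tris/EDTA/ascorbate with 10 μM MAFP. N-arachidonoyl conjugates were quantified by positive-ion LC-MS/MS and normalized to protein.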

[5] = Prodrug conversion in FAAH-/- mouse brain assessed as N-arachidonoyl conjugate level per g protein at 0.1 mM measured after 20 mins by LC-MS/MS analysis; type: ADME, tissue-based; details: in vitro, 100 µM; procedure, shortened: as §1
[6] = Prodrug conversion in FAAH+/+ mouse brain assessed as N-arachidonoyl conjugate level per g protein at 300 mg/kg, ip measured after 20 mins by LC-MS/MS analysis; type: ADME, organism-based; details: in vivo; procedure, shortened: as §3
[7] = Hepatotoxicity in C57BL/6 mouse assessed as change in ALT level at 300 mg/kg, ip measured after 12 hrs; type: toxicity, organism-based; details: in vivo; procedure, shortened: as §2
Mus musculus [8] = experiment: Antinociceptive activity in ip dosed C57BL/6 mouse assessed as reduction in licking time during second phase treated for 10 mins and measured for 15 to 40 mins by formalin test; type: functional, organism-based; details: dose 25-100 mg/kg, time 50.0 min
Procedure, shortened: (§4)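 Male C57BL/6 mice, 8 weeks old, randomized in equal blocks (5–10 per group), observer blinded. The test amine or vehicle was given i.p. 10 min before intraplantar 2.5% formalin (25 μl/mouse). Time spent biting/licking the injected paw was recorded in phase I (0–5 min) and phase II (15–40 min). Mean ± SEM, n = 5–6.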

Mus musculus [9] = experiment: Antipyretic activity against LPS-induced C57BL/6 mouse model of hyperthermia assessed as 6-keto-PGF1alpha level in diencephalon at 25 mg/kg, ip measured after 40 mins by LC-MS/MS analysis relative to control; type: functional
Procedure, shortened: (§5)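 Male C57BL/6 mice got LPS (E. coli O111:B4, 100 μg kg⁻¹ i.p.) or saline, then 3 h later the drug i.p. in Ringer's acetate vehicle. Diencephalon was taken 40 min later and homogenized in Tris/EDTA/ascorbate with 10 μM MAFP and 100 μM ibuprofen. Prostanoids were quantified by negative-ion LC-MS/MS and expressed as % of LPS + vehicle. n = 6.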

Mus musculus [10] = experiment: Antinociceptive activity in C57BL/6 mouse assessed as reduction in licking time during first phase at 25 mg/kg, ip treated for 10 mins and measured for 5 mins in presence of FAAH inhibitor URB937 by formalin test; type: functional, organism-based; details: time 15.0 min
Procedure, shortened: (§6)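 Male C57BL/6 mice, 8 weeks old. URB937 (5 μg in 5 μl) or capsazepine (10 μg in 5 μl) was given i.c.v. under brief isoflurane, 2 mm deep, 5 min before the i.p. test amine. Formalin 2.5% (25 μl) was injected intraplantar 10 min after dosing. Paw biting/licking time was scored in phase I (0–5 min) and phase II (15–40 min) by a blinded observer. Mean ± SEM, n = 8–14.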

Mus musculus [11] = experiment: Antipyretic activity against LPS-induced C57BL/6 mouse model of hyperthermia assessed as PGF2alpha level in diencephalon at 25 mg/kg, ip measured after 40 mins by LC-MS/MS analysis relative to control; type: functional; procedure, shortened: as §5
Mus musculus [12] = experiment: Antinociceptive activity in C57BL/6 mouse assessed as reduction in licking time during second phase at 25 mg/kg, ip treated for 10 mins and measured for 15 to 40 mins in presence of TRPV1 antagonist capsazepine by formalin test; type: functional, organism-based; details: time 50.0 min; procedure, shortened: as §6
Mus musculus [13] = experiment: Antipyretic activity against LPS-induced C57BL/6 mouse model of hyperthermia assessed as PGE2 level in diencephalon at 25 mg/kg, ip measured after 40 mins by LC-MS/MS analysis relative to control; type: functional; procedure, shortened: as §5
Mus musculus [14] = experiment: Antinociceptive activity in C57BL/6 mouse assessed as reduction in licking time during second phase at 25 mg/kg, ip treated for 10 mins and measured for 15 to 40 mins in presence of FAAH inhibitor URB937 by formalin test; type: functional, organism-based; details: time 50.0 min; procedure, shortened: as §6
Mus musculus [15] = experiment: Antipyretic activity against LPS-induced C57BL/6 mouse model of hyperthermia assessed as TXB2 level in diencephalon at 25 mg/kg, ip measured after 40 mins by LC-MS/MS analysis relative to control; type: functional; procedure, shortened: as §5
Mus musculus [16] = experiment: Antipyretic activity against LPS-induced C57BL/6 mouse model of hyperthermia assessed as reduction in body temperature at 25 mg/kg, ip measured after 48 mins; type: functional, organism-based
Procedure, shortened: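 Male C57BL/6 mice carried telemetry and recovered ≥1 week before use, housed at 29 °C ambient (near-thermoneutral). LPS 100 μg kg⁻¹ i.p. or saline was given, then drug or Ringer's acetate vehicle i.p. 3 h later. Core temperature was recorded continuously and analysed at the nadir time point. n = 4–9 per group.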

Mus musculus [17] = experiment: Antinociceptive activity in C57BL/6 mouse assessed as reduction in licking time during first phase at 25 mg/kg, ip treated for 10 mins and measured for 5 mins in presence of TRPV1 antagonist capsazepine by formalin test; type: functional, organism-based; details: time 15.0 min; procedure, shortened: as §6
Mus musculus [18] = experiment: Antinociceptive activity in ip dosed C57BL/6 mouse assessed as reduction in licking time during first phase treated for 10 mins and measured for 5 mins by formalin test; type: functional, organism-based; details: dose 25-100 mg/kg, time 15.0 min; procedure, shortened: as §4
[19] = Prodrug conversion in FAAH-/- mouse brain assessed as N-arachidonoyl conjugate level per g protein at 100 mg/kg, ip measured after 20 mins by LC-MS/MS analysis; type: ADME, organism-based; set-up: unit: pmol/g protein; details: in vivo; procedure, shortened: as §3
[20] = Prodrug conversion in FAAH+/+ mouse brain assessed as N-arachidonoyl conjugate level per g protein at 100 mg/kg, ip measured after 20 mins by LC-MS/MS analysis; type: ADME, organism-based; set-up: unit: pmol/g protein; details: in vivo; procedure, shortened: as §3
[21] = Effect on locomotor activity in C57BL/6 mouse assessed as change in latency to fall at 25 mg/kg, ip treated for 10 mins measured up to 60 mins by rotarod test; type: ADME, organism-based; details: in vivo, 1 h
Procedure, shortened: (§7)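 Male C57BL/6 mice were first trained on a rotarod at a constant 4 rpm in 1-min sessions. At various times after i.p. dosing, the drum was accelerated from 4 to 40 rpm over 5 min and the latency to fall was recorded.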

[22] = molecular target: T1, Transient receptor potential cation channel subfamily V member 1; experiment: Agonist activity at TRPV1 in rat isolated mesenteric arteries assessed as vasorelaxation of phenylephrine-induced contraction in presence of TRPV1 antagonist capsazepine; type: tissue-based, Artery
Procedure, shortened: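 Segments from male Wistar rats (200–250 g) were bathed in pH 7.4 physiological salt solution at 37 °C, gassed 95% O₂/5% CO₂, with indomethacin 10 μM and Nω-nitro-L-arginine 100 μM present. After phenylephrine precontraction, conjugate concentration–relaxation curves were run in the presence of capsazepine 3 μM. pEC₅₀ is the negative log molar concentration giving half-maximal relaxation; mean ± SEM, n = animals.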

[23] = Effect on locomotor activity in C57BL/6 mouse assessed as change in latency to fall at 50 to 75 mg/kg, ip treated for 10 mins measured up to 60 mins by rotarod test; type: ADME, organism-based; details: in vivo, 1 h, dose 50-75 mg/kg; procedure, shortened: as §7
Mus musculus [24] = experiment: Antinociceptive activity in C57BL/6 mouse assessed as reduction in licking time during second phase at 50 mg/kg, ip treated for 10 mins and measured for 15 to 40 mins in presence of FAAH inhibitor URB937 by formalin test; type: functional, organism-based; details: time 50.0 min; procedure, shortened: as §6
Mus musculus [25] = experiment: Antinociceptive activity in C57BL/6 mouse assessed as reduction in licking time during second phase at 50 mg/kg, ip treated for 10 mins and measured for 15 to 40 mins in presence of TRPV1 antagonist capsazepine by formalin test; type: functional, organism-based; details: time 50.0 min; procedure, shortened: as §6
Mus musculus [26] = experiment: Antinociceptive activity in C57BL/6 mouse assessed as reduction in licking time during first phase at 50 mg/kg, ip treated for 10 mins and measured for 5 mins in presence of TRPV1 antagonist capsazepine by formalin test; type: functional, organism-based; details: time 15.0 min; procedure, shortened: as §6
Mus musculus [27] = experiment: Antinociceptive activity in C57BL/6 mouse assessed as reduction in licking time during first phase at 50 mg/kg, ip treated for 10 mins and measured for 5 mins in presence of FAAH inhibitor URB937 by formalin test; type: functional, organism-based; details: time 15.0 min; procedure, shortened: as §6

T1 sequence (O35433 whole entry): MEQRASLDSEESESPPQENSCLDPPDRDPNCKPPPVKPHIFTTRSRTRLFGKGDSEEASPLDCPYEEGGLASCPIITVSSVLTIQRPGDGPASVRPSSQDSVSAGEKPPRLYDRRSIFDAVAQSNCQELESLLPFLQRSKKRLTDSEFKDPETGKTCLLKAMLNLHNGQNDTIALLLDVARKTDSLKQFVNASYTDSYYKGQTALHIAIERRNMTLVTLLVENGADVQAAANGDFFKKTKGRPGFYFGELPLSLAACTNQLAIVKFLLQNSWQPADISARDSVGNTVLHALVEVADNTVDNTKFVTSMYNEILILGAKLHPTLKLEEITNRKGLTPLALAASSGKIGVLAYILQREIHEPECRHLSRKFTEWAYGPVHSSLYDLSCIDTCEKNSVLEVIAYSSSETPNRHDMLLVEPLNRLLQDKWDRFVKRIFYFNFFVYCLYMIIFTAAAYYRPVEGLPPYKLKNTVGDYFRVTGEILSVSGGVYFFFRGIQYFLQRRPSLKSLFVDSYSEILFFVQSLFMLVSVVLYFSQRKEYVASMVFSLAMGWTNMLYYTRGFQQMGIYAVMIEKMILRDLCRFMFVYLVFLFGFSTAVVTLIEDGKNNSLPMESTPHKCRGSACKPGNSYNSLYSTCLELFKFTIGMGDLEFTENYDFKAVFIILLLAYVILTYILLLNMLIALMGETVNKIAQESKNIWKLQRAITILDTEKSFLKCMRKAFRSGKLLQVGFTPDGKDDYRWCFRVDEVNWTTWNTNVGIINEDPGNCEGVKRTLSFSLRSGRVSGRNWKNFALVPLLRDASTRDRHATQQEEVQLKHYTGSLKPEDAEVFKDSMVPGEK

Drug metabolism [2] [nmol/g]	Drug metabolism [5] [nmol/g]	Drug metabolism [19] [pmol]	Drug metabolism [20] [pmol]	SMILES	EC50 [1] [nM]	EC50 [22] [nM]	other results
–	–	–	–	CCCCC/C=C\C/C=C\C/C=C\C/C=C\CCCC(=O)Nc1ccc(O)cc1	50.1	–	–
2.5	0.01	–	–	COc1cc(CN)ccc1O	–	–	Activity [3]: Non-Toxic; Drug metabolism [4]: Metabolite_Notdetected; Drug metabolism [6]: 40 pmol; Activity [7]: Non-Toxic
12	0.09	161	1731	Nc1ccc2[nH]ncc2c1	–	–	Activity (Mus musculus [8]): Dose-dependent effect; Activity (Mus musculus [9]): 99%; Activity (Mus musculus [10]): Active; Activity (Mus musculus [11]): 100%; Activity [3]: Non-Toxic; Activity (Mus musculus [12]): inactive; Activity (Mus musculus [13]): 96%; Activity (Mus musculus [14]): inactive; Activity (Mus musculus [15]): 91%; Activity (Mus musculus [16]): Active; Activity (Mus musculus [17]): Active; Activity (Mus musculus [18]): Dose-dependent effect; Activity [7]: Non-Toxic; Activity [21]: Non-Toxic
–	–	–	–	CCCCC/C=C\C/C=C\C/C=C\C/C=C\CCCC(=O)Nc1ccc(O)c(OC)c1	1.26	15.8	–
3	0.06	42	283	COc1ccc(N)cc1O	–	–	Activity (Mus musculus [8]): Dose-dependent effect; Activity [23]: Non-Toxic; Activity (Mus musculus [24]): inactive; Activity [3]: Non-Toxic; Activity (Mus musculus [25]): inactive; Activity (Mus musculus [26]): Active; Activity (Mus musculus [18]): Dose-dependent effect; Activity [7]: Non-Toxic; Activity (Mus musculus [27]): Active
–	–	–	–	CCCCC/C=C\C/C=C\C/C=C\C/C=C\CCCC(=O)Nc1ccc(OC)c(O)c1	3.16	63.1	–
2.5	0.04	58	58	NCc1ccc2[nH]ncc2c1	–	–	–
–	–	–	–	CCCCC/C=C\C/C=C\C/C=C\C/C=C\CCCC(=O)NCc1ccc2[nH]ncc2c1	3.98	158	–
–	–	–	–	CCCCC/C=C\C/C=C\C/C=C\C/C=C\CCCC(=O)Nc1ccc2[nH]ncc2c1	12.6	398	–
–	–	–	–	CCCCC/C=C\C/C=C\C/C=C\C/C=C\CCCC(=O)NCc1ccc(O)c(OC)c1	0.501	–	–
0.54	0.005	190	82	COc1cc(N)ccc1O	–	–	–
